# Only some compounds are listed: those with a hit (about 1% of all), similar ones and a draw of the others.
# LYPLA2 counter: LYPLA2 inhibitors, primary screen, counter-screen for PME1 inhibitor project, biochemical, fluorescence polarization, FP-Rh probe ABPP; Acyl-protein thioesterase 2 (Homo sapiens), O95372; recombinant LYPLA2; inhibition, % at 5.9 µM; 320,000 compounds, 0.38% hits;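 active means inhibition above the screen-wide mean plus 3 SD, limit set per campaign, cut at about 26% in these data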;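 further: 0% = LYPLA2 with DMSO and 100% = wells lacking LYPLA2 enzyme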
# procasp3 activ: activators of human procaspase-3 D3A mutant, primary screen, biochemical, absorbance, PC-3 D3A mutant, single concentration. Caspase-3 (Homo sapiens), P42574. recombinant procaspase-3 D3A, Ac-DEVD-pNA absorbance 405 nm. activation, % at 8.5 µM. 330,000 compounds, 0.11% hits;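 active means activation above the mean of all tested compounds plus 3 SD, cut at about 21% in these data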;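 further: 0% = DMSO alone and 100% = DMSO wells spiked with extra 5 µM PC-3 D3A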
# Target sequence (P42574 whole entry D9A/D28A/D175A): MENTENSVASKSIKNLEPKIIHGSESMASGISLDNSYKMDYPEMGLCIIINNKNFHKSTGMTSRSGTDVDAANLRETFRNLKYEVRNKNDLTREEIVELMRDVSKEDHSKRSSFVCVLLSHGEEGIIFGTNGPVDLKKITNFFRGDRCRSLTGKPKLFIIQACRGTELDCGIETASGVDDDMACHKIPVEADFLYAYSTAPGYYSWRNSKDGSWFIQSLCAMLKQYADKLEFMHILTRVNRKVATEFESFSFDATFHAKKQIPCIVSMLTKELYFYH
#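 Test system: Procaspase-3 D3A mutant; medium: Zinc-free HEPES/NaCl buffer with 0.01% Triton X-100 at pH 7.4; reagent: DEVD-pNA substrate; doses: one concentration, 8.5 µM nominal, 0.8% DMSO; times: 1 h preincubation plus 2 h reaction at 25 °C; signal: Epi-absorbance at 405 nm of released p-nitroaniline, 0 and 120 min; replicates: singlicate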
# Fam108B counter: mouse Fam108B serine hydrolase inhibitors, primary screen, counter-screen for RBBP9 inhibitor project, biochemical, fluorescence polarization; recombinant Fam108B, FP-Rh probe fluorescence polarization; inhibition, % at 9.51 µM; 300,000 compounds, 0.33% hits; AID 1947, 2009;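 active means inhibition above the screen mean inhibition plus 3 SD, computed separately per campaign, cut at about 18% in these data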;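 further: inhibitors lower polarization as less probe binds the enzyme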
# PME-1 primary: PME-1 inhibitors via competitive probe labeling, primary screen, biochemical, fluorescence polarization, FP-Rh probe, HTS. 320,000 compounds, 0.53% hits. Protein phosphatase methylesterase 1 (Homo sapiens), Q9Y570. inhibition, % at 5.9 µM. recombinant PME-1;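 active means inhibition above the campaign mean of all compounds plus 3 SD, cut at about 26% in these data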;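 further: competitive labeling of PME-1 active site by serine hydrolase directed probe; 0% = PME-1 with DMSO and 100% = wells lacking PME-1 enzyme; inhibitors block probe labeling so polarization falls and inhibition rises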
# Target sequence (Q9Y570 whole entry, looked up): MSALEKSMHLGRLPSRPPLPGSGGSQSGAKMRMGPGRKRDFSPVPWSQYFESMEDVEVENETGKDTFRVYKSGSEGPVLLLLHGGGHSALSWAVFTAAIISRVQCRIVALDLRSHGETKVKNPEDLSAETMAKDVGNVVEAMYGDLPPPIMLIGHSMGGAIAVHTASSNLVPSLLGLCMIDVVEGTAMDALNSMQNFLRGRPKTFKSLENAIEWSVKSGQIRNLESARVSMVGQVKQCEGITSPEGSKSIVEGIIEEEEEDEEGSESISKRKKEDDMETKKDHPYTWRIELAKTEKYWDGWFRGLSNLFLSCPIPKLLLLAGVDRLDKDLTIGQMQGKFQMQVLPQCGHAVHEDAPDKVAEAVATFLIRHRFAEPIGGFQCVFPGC
# proCasp7 act: procaspase-7 activators, primary screen, counter-screen for procaspase-3 activator project, biochemical, absorbance, HTS, human. AID 463210, 2010. Caspase-7 (Homo sapiens), P55210. recombinant procaspase-7, Ac-DEVD-pNA absorbance 405 nm; D23A/D198A/D206A triple mutant, cannot self-cleave; scale: DMSO 0, 5 µM enzyme 100. activation, % at 8.5 µM. 330,000 compounds, 0.093% hits;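 active means percent activation above the screen-wide mean plus 3 SD, cut at about 25% in these data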
#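 Assay system: Uncleavable procaspase-7 mutant enzyme | Input: 2 µM procaspase-7 mutant as dispensed | Timing: 1 h compound preincubation, 2 h substrate cleavage, 25 °C | Repeats: One well per compound | Control set: DMSO wells as 0%, DMSO with 5 µM added PC-7 as 100% | Technique: Epi-absorbance of released pNA at 405 nm, two timepoints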
# LYPLA1 inh: LYPLA1 inhibitors, primary screen, counter-screen for PME1 inhibitor project, biochemical, fluorescence polarization, FP-Rh probe ABPP; Acyl-protein thioesterase 1 (Homo sapiens), O75608; recombinant LYPLA1; inhibition, % at 5.9 µM; 320,000 compounds, 0.16% hits; AID 2174, 2009;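 active means inhibition above the mean of all tested compounds plus 3 SD, set per campaign, cut at about 14% in these data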;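 further: inhibitors block serine hydrolase probe labeling of LYPLA1 so polarization falls; 0% = enzyme with DMSO and 100% = wells lacking LYPLA1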
# LYPLA2 conf: LYPLA2 inhibitors, retest, confirmation, counter-screen for PME1 inhibitor project, biochemical, fluorescence polarization, FP-Rh probe ABPP; shares compounds with LYPLA2 counter; recombinant LYPLA2; inhibition, % at 5.9 µM; 1,100 compounds, 72% hits;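 active means mean inhibition across replicates above the hit cutoff set in the primary screen, cut at about 26% in these data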;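 further: blocked labeling of the enzyme by serine hydrolase FP-Rh probe lowers polarization; 0% = enzyme with DMSO and 100% = wells lacking LYPLA2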
# LYPLA2 ABPP: LYPLA2 inhibitors in proteome, late-stage follow-up, gel-based competitive ABPP, fluorescence, assay provider. shares compounds with LYPLA2 counter. rhLYPLA2 in mouse brain proteome, gel ABPP FP-Rh. inhibition, % at 20 µM. 150 compounds, 30% hits;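 active means inhibition of LYPLA2 enzyme probe labeling above about 50%, limit read from the data; inactive means inhibition below that limit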;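 further: loss of FP-Rh probe labeling of the LYPLA2 gel band measured as band density; 0% = DMSO only control band and 100% = blank gel background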
# Numbers without * were called inactive; nt = no result shown.
SMILES,LYPLA2 counter,procasp3 activ,Fam108B counter,PME-1 primary,proCasp7 act,LYPLA1 inh,LYPLA2 conf,others
COc1cc(/C=C2\SC(=O)N(CC(=O)Nc3ccccc3F)C2=O)cc(Cl)c1O,50.9*,-8.2,6.8,2.9,0.0,1.4,60.9*,
O=C1NC(=O)/C(=C\c2ccc(Oc3ccc([N+](=O)[O-])cn3)cc2)S1,10.6,2.0,0.2,4.1,-4.1,1.6,nt,
Cc1ccc(C(=O)N2CC(=O)Nc3ccc(F)cc3C2c2ccccc2)cc1[N+](=O)[O-] (stereo not given),34.1*,11.5,2.5,4.5,-1.5,-3.3,34.1*,
CC(C)C(=O)Nc1nc2cc3c(cc2s1)OCO3,3.1,16.3,-2.6,-4.4,0.9,-2.0,nt,
N#Cc1c(SCC(=O)Nc2ccc(C(F)(F)F)cc2)sc2c(O)cc(=O)[nH]c12,-20.4,2.8,0.4,-9.8,1.5,-20.9,nt,
Cc1cccc(NC(=O)CN2C(=O)S/C(=C\c3ccc(-c4cccc(C(=O)O)c4C)o3)C2=O)c1,29.1*,-0.2,-0.7,-7.5,9.1,3.1,35.2*,
COC(=O)CNC(=O)c1cc(-c2ccncc2)nc2ccc(C)cc12,9.6,-1.1,1.5,1.3,8.2,3.9,nt,
CCOC(=O)c1[nH]c(CN2CCN(c3ccc(OC)cc3)CC2)c(C(=O)OCC)c1C,26.8*,2.5,2.6,1.6,1.5,-1.6,-2.4,
CCN(CC)S(=O)(=O)c1ccc(N2CCOCC2)c(NC(=O)CNCCc2ccccc2)c1,53.0*,8.4,-0.3,6.4,5.5,0.1,57.6*,LYPLA2 ABPP=16.0
CC(=O)Nc1ccc(CN2CCN(c3cccc(C(F)(F)F)c3)CC2)cc1,54.5*,3.8,-2.7,1.0,-13.1,4.8,57.8*,LYPLA2 ABPP=17.0
c1ccc(-c2cc3cc4c(cc3cn2)OCO4)cc1,nt,-7.2,nt,nt,10.2,nt,nt,
Cc1cc(=O)oc2cc(Oc3ccc([N+](=O)[O-])cc3C(F)(F)F)ccc12,43.5*,-1.9,-0.3,8.3,9.0,2.0,42.1*,
CC/C(C)=C1\SC(N2CCN(c3cccc(C(F)(F)F)c3)CC2)=NC1=O,32.9*,4.6,0.7,-5.0,-1.2,2.7,31.4*,
Cc1ccc2c(c1)-n1c(nc3ccc(C)cc3c1=O)C(Cc1ccc(O)cc1)NC2=O (stereo not given),nt,1.6,nt,nt,3.2,nt,nt,
CCOC(=O)C(C)NC(=O)c1cn(-c2ccc(OC)cc2)c(=O)c2ccccc12 (stereo not given),4.8,-0.9,-6.1,-9.5,12.9,3.3,nt,
COc1ccc(CC(=O)Nc2cccc(-c3nnc(-c4ccc(C)cc4)o3)c2)cc1OC,30.7*,-3.6,-8.4,-5.2,11.0,-3.1,13.0,
CN(c1cccc(NC(=O)Nc2cccc(Cl)c2)c1)S(C)(=O)=O,-22.9,7.9,-3.0,-17.8,4.7,-19.8,nt,
CN1CCN(CCCNC(=O)c2ccc3c(=O)n(CCc4ccccc4)c(=O)[nH]c3c2)CC1,29.3*,2.8,0.0,-0.5,-7.8,-4.4,1.4,
CC1CC(C)CN(C(=O)c2cc(S(=O)(=O)N3CCCCC3)ccc2Cl)C1 (stereo not given),5.0,8.8,-0.1,11.8,3.1,-1.0,nt,
O=C(Oc1ccc(Cl)cc1)c1ccc(N2CCOCC2)c([N+](=O)[O-])c1,33.2*,-1.6,0.3,-2.6,4.4,3.7,28.1*,
O=C(OCCOc1cccc(Cl)c1)c1cc(S(=O)(=O)N2CCCCC2)ccc1N1CCOCC1,52.8*,2.6,-1.2,1.4,-3.0,12.5,58.2*,
COC(=O)CCCC(=O)N1CCC(CO)(CCc2ccccc2)CC1,1.6,12.0,-2.0,-4.3,6.2,-3.4,nt,
Cc1cc(CN(C)C(=O)c2cc(COc3ccc(C)c(C)c3)on2)on1,-0.7,2.7,3.6,0.3,-11.8,1.0,nt,
C=CCNC(=S)NNC(=O)c1ccncc1,8.8,-7.4,2.5,3.9,-15.3,8.1,nt,
Cc1nc(-c2ccc(S(=O)(=O)N3CCCN(CCc4ccccc4)CC3)s2)cs1,61.0*,-0.3,0.2,2.2,3.0,8.5,67.8*,LYPLA2 ABPP=50.0*
SMILES,LYPLA2 counter,procasp3 activ,Fam108B counter,PME-1 primary,proCasp7 act,LYPLA1 inh,LYPLA2 conf,others
O=C(CSCc1ccccc1Cl)Nc1c[nH]c(=O)[nH]c1=O,38.6*,8.8,-5.3,3.6,-0.6,1.5,-3.1,
O=C(CSc1nnc(SCc2ccc(Cl)cc2)s1)N/N=C/c1c[nH]c2ccccc12,45.2*,-2.7,3.5,-2.6,-4.3,1.4,58.4*,
COc1ccc2c(c1)O[C@H](c1ccc3c(c1)OCO3)[C@@H](O)C2=O,64.2*,0.5,-0.4,6.2,-36.1,1.9,57.8*,LYPLA2 ABPP=45.0
COCCCNC(=S)N(CCCO)Cc1cc2cc3c(cc2[nH]c1=O)OCO3,1.1,-4.5,1.4,-3.1,-6.5,1.0,nt,
NS(=O)(=O)Cc1noc2ccccc12,3.4,4.8,0.8,5.2,6.1,-0.7,nt,
Nc1cc(Cl)ccc1Oc1ccc2ccccc2c1,28.3*,6.4,-2.8,2.8,5.3,2.9,13.2,
CSCCC(NC(=O)C1CCC(C)CC1)C(=O)NCCN1CCC(C)CC1 (stereo not given),10.0,10.8,6.5,2.4,8.1,4.8,nt,
O=C(Nc1nnc(-c2cccs2)o1)c1cc(-c2ccccc2)nc2ccccc12,-5.5,10.1,-10.0,-0.2,4.4,-5.7,nt,
COc1ccc(N2CCN(C(=O)C3CCN(S(=O)(=O)c4ccc(F)cc4)CC3)CC2)cc1,41.5*,-1.2,-5.1,42.1*,4.3,0.9,44.6*,
O=C(O)c1cccc(NC(=S)NC(=O)c2cccc(OCc3ccccc3)c2)c1,31.2*,-8.6,-9.1,-5.7,1.2,1.9,29.2*,
Fc1ccc2[nH]c3c(N4CCc5ccccc5C4)ncnc3c2c1,9.2,4.5,1.4,9.3,0.9,2.6,nt,
